Results reported in PubChem BioAssay AID977616 (Broad Institute, 2014).
Active and inactive are the calls of the source.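 The calls were made as follows: active = falling-signal curve whose AC50 is at most twice the highest valid dose tested; inconclusive = flat fit showing 30 to 70% signal loss, or poor fit; inactive = the rest, including opposite-direction effects.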

Tests used:
[1] = test system: HepG2 viability, CellTiter-Glo ATP luminescence, 72 h; experiment: HepG2 cell cytotoxicity, dose response, cytotoxicity control, CellTiter-Glo luminescence, dry powder, set 14 (AID 977616)
Summary of the method: (§1)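 Material: HepG2 cells, wild type / Amount: 2000 HepG2 cells per well / Times: seeding 24 h pre-dose, 72 h exposure, 37 °C, 5% CO2 / Measured by: CellTiter-Glo ATP luminescence / Medium: DMEM growth medium with 10% FBS / Dosing: compound tested at multiple concentrations (dose series)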

[2] = as above; conditions: HepG2 viability, CellTiter-Glo ATP luminescence, 72 h
Summary of the method: as §1

`COc1ccccc1-c1ccc(CN(C)C[C@@H]2Oc3cc(C#C[C@@H](C)O)ccc3S(=O)(=O)N([C@@H](C)CO)C[C@@H]2C)cc1` gave an AC50 [1] of 20.4 µM.
Molecule `C[C@H](O)C#Cc1ccc2c(c1)O[C@H](CN(C)Cc1ccc(-c3ccccc3)cc1)[C@@H](C)CN([C@@H](C)CO)S2(=O)=O` has an AC50 [1] of 4.56 µM.
With `Cc1cccc(-c2ccc(CN(C)C[C@@H]3Oc4cc(C#C[C@@H](C)O)ccc4S(=O)(=O)N([C@@H](C)CO)C[C@@H]3C)cc2)c1` the AC50 [1] was 23.1 µM.
For `CNC[C@@H]1Oc2cc(Br)ccc2S(=O)(=O)N([C@@H](C)CO)C[C@@H]1C`, the activity change, negative = cytotoxicity ([2]; at 26 µM (top of the series)) was -25.9% (inactive).
In the case of `C[C@@H]1CN([C@H](C)CO)S(=O)(=O)c2ccc(C#C[C@@H](C)O)cc2O[C@@H]1CN(C)Cc1ccc(-c2ccccc2)cc1`, the activity change, negative = cytotoxicity ([2]; at 26 µM (top of the series)) was -8.68% (inactive).
For `CO[C@H]1CN(C)C(=O)c2ccc(NC(=O)c3ccc(F)cc3)cc2OC[C@H](C)N(C(=O)c2ccc(F)cc2)C[C@@H]1C`, the activity change, negative = cytotoxicity ([2]; at 26 µM (top of the series)) was 11.6% (inactive).
With `C[C@@H](O)C#Cc1ccc2c(c1)O[C@@H](CN(C)Cc1cccnc1)[C@@H](C)CN([C@@H](C)CO)S2(=O)=O` the activity change, negative = cytotoxicity ([2]; at 26 µM (top of the series)) was 2.57% (inactive).
In the case of `C[C@H]1CN([C@@H](C)CO)S(=O)(=O)c2ccc(Br)cc2O[C@H]1CN(C)Cc1ccc(-c2ccccc2)cc1`, the activity change, negative = cytotoxicity ([2]; at 26 µM (top of the series)) was 14.1% (inactive).
In the case of `C[C@@H](O)C#Cc1ccc2c(c1)O[C@@H](CN(C)Cc1ccc(-c3ccccc3Cl)cc1)[C@@H](C)CN([C@@H](C)CO)S2(=O)=O`, the AC50 [1] was 25.9 µM.
`COc1ccc(-c2ccc(CN(C)C[C@@H]3Oc4cc(C#C[C@@H](C)O)ccc4S(=O)(=O)N([C@@H](C)CO)C[C@@H]3C)cc2)cc1` showed an AC50 [1] of 20.2 µM.
For `C[C@@H](O)C#Cc1ccc2c(c1)O[C@@H](CN(C)Cc1ccncc1)[C@@H](C)CN([C@@H](C)CO)S2(=O)=O`, the activity change, negative = cytotoxicity ([2]; at 26 µM (top of the series)) was -6.07% (inactive).
In the case of `C[C@H](O)C#Cc1ccc2c(c1)O[C@@H](CN(C)Cc1ccc(-c3ccccc3)cc1)[C@@H](C)CN([C@H](C)CO)S2(=O)=O`, the activity change, negative = cytotoxicity ([2]; at 12 µM (top of the series)) was -7.08% (inactive).
In the case of `C[C@H](CO)N1C[C@H](C)[C@H](CN(C)Cc2ccc(-c3ccccc3)cc2)Oc2cc(C#C[C@@H](C)O)ccc2S1(=O)=O`, the activity change, negative = cytotoxicity ([2]; at 26 µM (top of the series)) was 0.52% (inactive).
For `C[C@@H](O)C#Cc1ccc2c(c1)O[C@@H](CN(C)Cc1ccc(-c3cccc(Cl)c3)cc1)[C@@H](C)CN([C@@H](C)CO)S2(=O)=O`, the AC50 [1] was 25.4 µM.
For `C[C@@H](O)C#Cc1ccc2c(c1)O[C@@H](CN(C)S(=O)(=O)c1ccc(-c3ccccc3)cc1)[C@@H](C)CN([C@@H](C)CO)S2(=O)=O`, the activity change, negative = cytotoxicity ([2]; at 26 µM (top of the series)) was -8.38% (inactive).
For `C[C@H](O)C#Cc1ccc2c(c1)O[C@H](CN(C)Cc1ccc(-c3ccccc3)cc1)[C@H](C)CN([C@@H](C)CO)S2(=O)=O`, the activity change, negative = cytotoxicity ([2]; at 26 µM (top of the series)) was -13.4% (inactive).
In the case of `C[C@@H]1CN([C@@H](C)CO)S(=O)(=O)c2ccc(C#C[C@@H](C)O)cc2O[C@H]1CN(C)Cc1ccc(-c2ccccc2)cc1`, the AC50 [1] was 17.8 µM.
For `C[C@H]1CN([C@@H](C)CO)S(=O)(=O)c2ccc(-c3ccc(O)cc3)cc2O[C@H]1CN(C)Cc1ccc(-c2ccccc2)cc1`, the AC50 [1] was > 52 µM (inactive).
Molecule `C[C@H](O)C#Cc1ccc2c(c1)O[C@@H](CN(C)Cc1ccc(-c3ccccc3)cc1)[C@H](C)CN([C@@H](C)CO)S2(=O)=O` has an AC50 [1] of 19.7 µM.
In the case of `C[C@H](O)C#Cc1ccc2c(c1)O[C@@H](CN(C)Cc1ccc(-c3ccccc3)cc1)[C@H](C)CN([C@H](C)CO)S2(=O)=O`, the AC50 [1] was 19.2 µM.
For `C[C@@H](O)C#Cc1ccc2c(c1)O[C@H](CN(C)Cc1ccc(-c3ccccc3)cc1)[C@@H](C)CN([C@@H](C)CO)S2(=O)=O`, the AC50 [1] was 20 µM.
`C[C@H](O)C#Cc1ccc2c(c1)O[C@H](CN(C)Cc1ccc(-c3ccccc3)cc1)[C@@H](C)CN([C@H](C)CO)S2(=O)=O` gave an AC50 [1] of 21.2 µM.
In the case of `C[C@@H](O)C#Cc1ccc2c(c1)O[C@@H](CN(C)Cc1ccc(-c3ccc(Cl)cc3)cc1)[C@@H](C)CN([C@@H](C)CO)S2(=O)=O`, the AC50 [1] was 21.6 µM.
`COc1cccc(-c2ccc(CN(C)C[C@@H]3Oc4cc(C#C[C@@H](C)O)ccc4S(=O)(=O)N([C@@H](C)CO)C[C@@H]3C)cc2)c1` gave an AC50 [1] of 22.5 µM.
For `C[C@H](O)C#Cc1ccc2c(c1)O[C@@H](CN(C)Cc1ccc(-c3ccccc3)cc1)[C@@H](C)CN([C@@H](C)CO)S2(=O)=O`, the AC50 [1] was > 52 µM (inactive).
